# In PubChem BioAssay AID493069 (Broad Institute, 2011):
# “And” between values parts separate entries of the source, which are not always exact repeats. Equal entries are not always repeated. Records with an inconclusive call do not appear. The source made the active and inactive calls.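 The calls were made as follows: active = growth-curve midpoint potency at or below a set limit tied to the top tested dose, or full inhibition throughout; inconclusive = flat partial inhibition between 30 and 70%, or poor fit; inactive = the rest.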
# Test system: not listed separately
# Test: fluconazole-treated resistant Candida growth reduction – CaCi-8 resistant strain, dry powder, set 6, antifungal resistance reversal project, dose response (AID 493069)
# Conditions: C. albicans CaCi-8 + fluconazole, Alamar Blue, 48 h; at 2.6 µM (top of the series)
# Method in brief: (§1)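 Assay system: Fluconazole-resistant Candida albicans isolate CaCi-8 | Quantity: Fungal inoculum at starting OD600 of 0.00015 | Medium: MOPS-buffered RPMI 1640 defined medium plus Pen/Strep | Also added: Fluconazole at 8 µg/mL in the growth medium | Times: Compound exposure 48 h 37 °C, Alamar Blue 2 h RT | Signal: Alamar Blue fluorescence, Ex 544/Em 590 nm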
row,SMILES,"growth change, negative = inhibition"
1,COc1ccc2c(c1)c1nc3n(c(=O)c1n2CC(=O)N1CCC(C)CC1)CCS3,-12.4% (inactive)

# Same assay, conditions: C. albicans CaCi-8 + fluconazole, Alamar Blue, 48 h; at 26 µM (top of the series)
row,SMILES,"growth change, negative = inhibition"
1,O=C(Cn1c2ccccc2c2nc3n(c(=O)c21)CCS3)NCCc1ccc(Cl)cc1,-16.6% (inactive)
2,O=C(Cn1c2ccc(F)cc2c2nc3n(c(=O)c21)CCS3)N1CCCCCC1,-36.1% (inactive)
3,O=C(Cn1c2ccc(F)cc2c2nc3n(c(=O)c21)CCS3)N1CCCC1,-25.5% (inactive)
4,O=C(Cn1c2ccc(F)cc2c2nc3n(c(=O)c21)CCS3)N1CCCCC1,-17% (inactive)
5,CCN(CC)C(=O)Cn1c2ccc(F)cc2c2nc3n(c(=O)c21)CCS3,3.38% (inactive)
6,CCN(CC)C(=O)Cn1c2ccccc2c2nc3n(c(=O)c21)CCS3,10.7% (inactive)
7,O=C(Cn1c2ccccc2c2nc3n(c(=O)c21)CCCS3)c1ccc(F)cc1,-20.3% (inactive)

# Test system: C. albicans CaCi-8 + fluconazole, Alamar Blue, 48 h
# Test: as above
# Conditions: not given
# Method in brief: as §1
row,SMILES,AC50
1,COC(=O)Cn1nc(-c2ccc(Cl)cc2)c2ccccc21,15.8 µM
2,O=C(Cn1c2ccccc2c2nc3n(c(=O)c21)CCS3)N1CCCCC1,3.88 µM
3,O=C(O)Cn1nc(-c2ccccc2)c2ccccc21,> 26 µM (inactive)
4,O=c1c2[nH]c3ccc(F)cc3c2nc2n1CCS2,5.76 µM
5,O=C(Cn1c2ccccc2c2nc3n(c(=O)c21)CCS3)N1CCCC1,1.43 µM and 6.75 µM
6,O=C(Cn1c2ccccc2c2ccncc21)N1CCCCC1,26.2 µM
7,CC1CCN(C(=O)Cn2c3ccccc3c3nc4n(c(=O)c32)CCS4)CC1,5.56 µM
8,COC(=O)Cn1nc(-c2ccccc2)c2ccccc21,4.99 µM
9,O=c1c2[nH]c3ccccc3c2nc2n1CCS2,17.6 µM
10,CC1CCN(C(=O)Cn2c3ccc(F)cc3c3nc4n(c(=O)c32)CCCS4)CC1,22.9 µM
11,COC(=O)Cn1nc(-c2ccc(C)cc2)c2ccccc21,13.8 µM
12,O=C(Cn1c2ccccc2c2nc3n(c(=O)c21)CCS3)N1CCOCC1,4.83 µM
